Activity calls are given as the source filed them. The calls are words filed in the database; no cut-off is given here.

Usually GI50 stands for the concentration that inhibits growth by half. What is called LC50 is the concentration lethal to half of the exposed cells or organisms.

Holding throughout (assay type): functional
Test [1] relates to ACHN. As to the kind of experiment: Anticancer activity against human ACHN cells. A digest of the protocol: (§1)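 NCI 60 human cancer cell line panel, multiple-dose testing at five concentrations (10^-4, 10^-5, 10^-6, 10^-7 and 10^-8 M). Dose-response curves plot cytotoxic effect against log10 of drug concentration for each cell line. GI50 is the molar concentration giving 50% growth inhibition; LC50 is the concentration killing 50% of cells.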

Test [2] can be described thus: Anticancer activity against human BT549 cells. The gist of the method:
as §1

The subject of test [3] is SK-MEL-5. As to the kind of experiment: Anticancer activity against human SK-MEL-5 cells. A digest of the protocol:
as §1

In test [4] the test system is SK-MEL-2. Put plainly: Anticancer activity against human SK-MEL-2 cells. A digest of the protocol:
as §1

For test [5], the system named is MDA-MB-435. Put plainly: Anticancer activity against human MDA-MB-435 cells. A digest of the protocol:
as §1

Test [6] has as its system DU-145. Put plainly: Anticancer activity against human DU145 cells after 48 hrs. The note with it: DU-145, 48 h. The gist of the method:
as §1

[7] abbreviates: read-out: LC50 (the source's name).

Take `C/C1=C\CC[C@@]2(C)O[C@@H]2[C@H]2OC(=O)/C(=C/c3ccsc3)[C@@H]2CC1`: the GI50 in test [1] was 32.8 µM; in test [2] (BT-549), 20.1 µM; in test [3], 16.3 µM; in test [5], 18.3 µM; in test [6] it was 25.7 µM. The CC50 was more than 100 µM in test [1] (setting [7]); 88.2 µM in test [2] (BT-549, read-out: LC50 (the source's name)); more than 100 µM in test [5] (setting [7]); more than 100 µM in test [6] (setting [7]). The LC50 in test [3] came to 60.4 µM. Moreover, the GI50 entry in test [4] was “inactive”. Besides, in test [4], the LC50 result is “inactive”.

The values above are taken from ChEMBL document CHEMBL3352597, “Heck products of parthenolide and melampomagnolide-B as anticancer modulators that modify cell cycle progression” (Eur J Med Chem, 2014).
